Test results: ChEMBL document CHEMBL4311935, “Synthesis and antitumor activity of fluorouracil - oleanolic acid/ursolic acid/glycyrrhetinic acid conjugates” (Medchemcomm, 2019)
Activity calls are given as the source filed them. No cut-off for these calls is given here.

Key:
[1] = test system: A549; assay: Induction of apoptosis in human A549 cells assessed as activation of caspase-8 at 15 uM using FITC-DEVD-FMK as substrate after 48 hrs by flow cytometric analysis (reference value: 9.76 %); type: functional
[2] = test system: A549; assay: Induction of apoptosis in human A549 cells assessed as early apoptotic cells at 15 uM after 48 hrs by AnnexinV-FITC/propidium iodide staining based flow cytometry analysis (reference value: 0.99 %); type: functional
[3] = test system: Bel-7402; assay: Cytotoxicity against human Bel7402 cells assessed as cell growth inhibition after 48 hrs by MTT assay; type: functional, cell-based; settings: Bel-7402, 48 h
[4] = test system: A549; assay: Induction of cell cycle arrest in human A549 cells assessed as accumulation at G2 phase at 15 uM after 48 hrs by RNase/propidium iodide staining based flow cytometry analysis (reference value: 5.14 %); type: functional
Method in brief: (§1)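 A549 cells were grown in dishes for 24 h, then treated at 0, 10, 15 or 20 μM for 48 h. Cells were washed in cold PBS, fixed in cold 75% ethanol and held at −20 °C for 36 h. They were then treated with RNase A (100 μg mL–1) for 30 min and stained with propidium iodide (1 mg mL–1 stock) for 10 min in the dark before flow cytometry.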

[5] = test system: MCF7; assay: Cytotoxicity against human MCF7 cells assessed as cell growth inhibition after 48 hrs by MTT assay; type: functional, cell-based; settings: MCF7, 48 h
[6] = test system: A549; assay: Induction of apoptosis in human A549 cells assessed as late apoptotic cells at 15 uM after 48 hrs by AnnexinV-FITC/propidium iodide staining based flow cytometry analysis (reference value: 4.19 %); type: functional
[7] = test system: A549; assay: Induction of apoptosis in human A549 cells assessed as activation of caspase-3 at 20 uM using FITC-DEVD-FMK as substrate after 48 hrs by flow cytometric analysis (reference value: 5.99 %); type: functional
[8] = test system: A549; assay: Induction of cell cycle arrest in human A549 cells assessed as accumulation at G1 phase at 10 uM after 48 hrs by RNase/propidium iodide staining based flow cytometry analysis (reference value: 70.63 %); type: functional; method in brief: as §1
[9] = test system: A549; assay: Induction of cell cycle arrest in human A549 cells assessed as accumulation at G2 phase at 20 uM after 48 hrs by RNase/propidium iodide staining based flow cytometry analysis (reference value: 5.14 %); type: functional; method in brief: as §1
[10] = test system: A549; assay: Induction of cell cycle arrest in human A549 cells assessed as accumulation at S phase at 10 uM after 48 hrs by RNase/propidium iodide staining based flow cytometry analysis (reference value: 24.23 %); type: functional; method in brief: as §1
[11] = test system: A549; assay: Induction of cell cycle arrest in human A549 cells assessed as accumulation at G1 phase at 15 uM after 48 hrs by RNase/propidium iodide staining based flow cytometry analysis (reference value: 70.63 %); type: functional; method in brief: as §1
[12] = test system: A549; assay: Induction of apoptosis in human A549 cells assessed as activation of caspase-3 at 15 uM using FITC-DEVD-FMK as substrate after 48 hrs by flow cytometric analysis (reference value: 5.99 %); type: functional
[13] = test system: A549; assay: Induction of cell cycle arrest in human A549 cells assessed as accumulation at S phase at 20 uM after 48 hrs by RNase/propidium iodide staining based flow cytometry analysis (reference value: 24.23 %); type: functional; method in brief: as §1
[14] = test system: A549; assay: Induction of apoptosis in human A549 cells assessed as stimulation of ROS generation at 25 uM after 48 hrs by DCFH-DA staining-based flow cytometric analysis (reference value: 42.5 %); type: functional
[15] = test system: A549; assay: Induction of apoptosis in human A549 cells assessed as late apoptotic cells at 20 uM after 48 hrs by AnnexinV-FITC/propidium iodide staining based flow cytometry analysis (reference value: 4.19 %); type: functional
[16] = test system: NCI/ADR-RES; assay: Cytotoxicity against human MCF7/ADR cells assessed as cell growth inhibition after 48 hrs by MTT assay; type: functional, cell-based
[17] = test system: A549; assay: Induction of apoptosis in human A549 cells assessed as activation of caspase-8 at 20 uM using FITC-DEVD-FMK as substrate after 48 hrs by flow cytometric analysis (reference value: 9.76 %); type: functional
[18] = test system: A549; assay: Induction of cell cycle arrest in human A549 cells assessed as accumulation at G2 phase at 10 uM after 48 hrs by RNase/propidium iodide staining based flow cytometry analysis (reference value: 5.14 %); type: functional; method in brief: as §1
[19] = test system: A549; assay: Induction of apoptosis in human A549 cells assessed as stimulation of ROS generation at 20 uM after 48 hrs by DCFH-DA staining-based flow cytometric analysis (reference value: 42.5 %); type: functional
[20] = test system: A549; assay: Induction of apoptosis in human A549 cells assessed as stimulation of intracellular calcium influx by measuring fluorescence intensity at 10 to 15 uM after 48 hrs by Fluo-3/AM probe based flow cytometry analysis; type: functional, cell-based
Method in brief: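 Cells were seeded in six-well plates for 24 h, then treated at 0, 10 or 15 μM for 48 h. They were harvested, washed three times in serum-free RPMI 1640 and loaded with Fluo-3 AM (0.5 μM) for 60 min. After two washes and resuspension in serum-free medium, fluorescence was measured immediately by flow cytometry.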

[21] = test system: A549; assay: Induction of apoptosis in human A549 cells assessed as early apoptotic cells at 20 uM after 48 hrs by AnnexinV-FITC/propidium iodide staining based flow cytometry analysis (reference value: 0.99 %); type: functional
[22] = test system: L02; assay: Cytotoxicity against human LO2 cells assessed as cell growth inhibition after 48 hrs by MTT assay; type: cell-based; settings: L02, 48 h
[23] = test system: A549; assay: Induction of apoptosis in human A549 cells assessed as early apoptotic cells at 10 uM after 48 hrs by AnnexinV-FITC/propidium iodide staining based flow cytometry analysis (reference value: 0.99 %); type: functional
[24] = test system: A549; assay: Induction of apoptosis in human A549 cells assessed as activation of caspase-3 at 10 uM using FITC-DEVD-FMK as substrate after 48 hrs by flow cytometric analysis (reference value: 5.99 %); type: functional
[25] = test system: A549; assay: Cytotoxicity against human A549 cells assessed as cell growth inhibition after 48 hrs by MTT assay; type: functional, cell-based; settings: A549, 48 h
[26] = test system: A549; assay: Induction of cell cycle arrest in human A549 cells assessed as accumulation at S phase at 15 uM after 48 hrs by RNase/propidium iodide staining based flow cytometry analysis (reference value: 24.23 %); type: functional; method in brief: as §1
[27] = test system: A549; assay: Induction of apoptosis in human A549 cells assessed as late apoptotic cells at 10 uM after 48 hrs by AnnexinV-FITC/propidium iodide staining based flow cytometry analysis (reference value: 4.19 %); type: functional
[28] = test system: Bel7402/5-FU; assay: Cytotoxicity against human Bel7402/5-FU cells assessed as cell growth inhibition after 48 hrs by MTT assay; type: functional, cell-based
[29] = test system: K562; assay: Cytotoxicity against human K562 cells assessed as cell growth inhibition after 48 hrs by MTT assay; type: functional, cell-based; settings: K562, 48 h
[30] = test system: K562/Adr; assay: Cytotoxicity against human K562/ADR cells assessed as cell growth inhibition after 48 hrs by MTT assay; type: functional, cell-based
[31] = test system: A549/TR; assay: Cytotoxicity against human A549/T cells assessed as cell growth inhibition after 48 hrs by MTT assay; type: functional, cell-based
[32] = test system: A549; assay: Induction of apoptosis in human A549 cells assessed as activation of caspase-8 at 10 uM using FITC-DEVD-FMK as substrate after 48 hrs by flow cytometric analysis (reference value: 9.76 %); type: functional
[33] = test system: A549; assay: Induction of cell cycle arrest in human A549 cells assessed as accumulation at G1 phase at 20 uM after 48 hrs by RNase/propidium iodide staining based flow cytometry analysis (reference value: 70.63 %); type: functional; method in brief: as §1

## CC1(C)[C@@H](O)CC[C@]2(C)[C@H]3C(=O)C=C4[C@@H]5C[C@@](C)(C(=O)OCCCCCCCCn6cc(F)c(=O)[nH]c6=O)CC[C@]5(C)CC[C@@]4(C)[C@]3(C)CC[C@@H]12
[1]
  Activity: 12.7%
[2]
  Activity: 2.71%
[3]
  IC50: 21 µM
[4]
  Activity: 4.27%
[5]
  IC50: 12.9 µM
[6]
  Activity: 31.91%
[7]
  Activity: 64.7%
[8]
  Activity: 73.61%
[9]
  Activity: 2.81%
[10]
  Activity: 20.81%
[11]
  Activity: 76.07%
[12]
  Activity: 50.9%
[13]
  Activity: 5.01%
[14]
  Activity: 34.9%
[15]
  Activity: 46.4%
[16]
  IC50: 23.4 µM
[17]
  Activity: 32.4%
[18]
  Activity: 5.58%
[19]
  Activity: 40.5%
[20]
  Activity: Active
[21]
  Activity: 3.5%
[22]
  IC50: 20.9 µM
[23]
  Activity: 1.61%
[24]
  Activity: 24.5%
[25]
  IC50: 15.7 µM
[26]
  Activity: 19.66%
[27]
  Activity: 5.43%
[28]
  IC50: 19.8 µM
[29]
  IC50: 9.8 µM
[30]
  IC50: 27 µM
[31]
  IC50: 20.7 µM
[32]
  Activity: 9.26%
[33]
  Activity: 92.18%
